Experiments:
Cocaine esterase [1] = molecular target: T1, Cocaine esterase (Homo sapiens, UniProt O00748); assay: (§1) Metabolic stability of the compound in human intestinal microsomes assessed as carboxylesterase-2-mediated hydrolysis by measuring half life in absence of NADPH; assay type: ADME, Intestine; conditions: microsomes
T1 sequence (O00748 whole entry): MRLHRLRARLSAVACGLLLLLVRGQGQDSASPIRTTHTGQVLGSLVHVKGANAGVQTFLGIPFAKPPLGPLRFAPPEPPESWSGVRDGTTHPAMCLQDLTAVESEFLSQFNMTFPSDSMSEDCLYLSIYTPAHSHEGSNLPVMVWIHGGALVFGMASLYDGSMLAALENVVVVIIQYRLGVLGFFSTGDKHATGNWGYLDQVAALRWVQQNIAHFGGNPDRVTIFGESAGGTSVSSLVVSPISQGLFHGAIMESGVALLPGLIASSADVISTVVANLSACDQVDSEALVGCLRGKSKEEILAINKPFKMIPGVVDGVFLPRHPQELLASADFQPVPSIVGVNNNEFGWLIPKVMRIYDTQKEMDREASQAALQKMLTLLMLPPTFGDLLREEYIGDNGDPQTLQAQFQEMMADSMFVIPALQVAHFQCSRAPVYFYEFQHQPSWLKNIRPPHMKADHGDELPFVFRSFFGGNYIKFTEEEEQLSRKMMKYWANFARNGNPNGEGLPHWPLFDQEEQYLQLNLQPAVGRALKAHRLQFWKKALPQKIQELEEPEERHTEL
How it was run: (§2)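 Pooled mixed-gender human liver (N = 50) or intestinal (N = 6) microsomes at 0.5 or 0.76 mg/mL final, in 100 mM potassium phosphate pH 7.4, prewarmed 5 min at 37 °C. Substrate 1 µM, n = 2, final DMSO 0.025% and acetonitrile 0.98%. Aliquots taken over 0–60 min into acetonitrile with terfenadine internal standard. Parent loss by LC–MS/MS. CLint = 0.693·(mL incubation)/(t1/2·protein concentration).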

Liver carboxylesterase 1 [2] = molecular target: T2, Liver carboxylesterase 1 (Homo sapiens, UniProt P23141); assay: Metabolic stability of the compound in human liver microsomes assessed as carboxylesterase-1-mediated hydrolysis by measuring intrinsic clearance at 1 uM in absence of NADPH; assay type: ADME; how it was run: as §2
T2 sequence (P23141 whole entry): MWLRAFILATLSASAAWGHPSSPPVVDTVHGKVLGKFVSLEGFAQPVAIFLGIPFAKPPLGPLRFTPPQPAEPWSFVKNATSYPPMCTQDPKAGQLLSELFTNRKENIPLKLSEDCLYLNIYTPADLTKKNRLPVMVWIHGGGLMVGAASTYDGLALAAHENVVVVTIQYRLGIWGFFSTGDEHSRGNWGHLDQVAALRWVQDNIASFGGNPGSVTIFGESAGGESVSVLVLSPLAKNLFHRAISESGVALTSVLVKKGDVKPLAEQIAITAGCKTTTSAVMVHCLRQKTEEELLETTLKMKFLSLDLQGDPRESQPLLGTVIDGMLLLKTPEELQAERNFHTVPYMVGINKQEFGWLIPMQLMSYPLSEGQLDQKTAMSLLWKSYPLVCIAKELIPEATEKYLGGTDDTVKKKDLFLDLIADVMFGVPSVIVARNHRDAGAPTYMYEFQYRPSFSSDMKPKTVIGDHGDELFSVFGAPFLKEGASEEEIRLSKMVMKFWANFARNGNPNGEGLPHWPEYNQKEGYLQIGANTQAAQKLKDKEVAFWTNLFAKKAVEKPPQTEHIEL

Liver carboxylesterase 1 [3] = molecular target: T2, Liver carboxylesterase 1; assay: (§3) Metabolic stability of the compound in human liver microsomes assessed as carboxylesterase-1-mediated hydrolysis by measuring half life in absence of NADPH; assay type: ADME; conditions: microsomes; how it was run: as §2
Cocaine esterase [4] = molecular target: T1, Cocaine esterase; assay: Metabolic stability of the compound in human intestinal microsomes assessed as carboxylesterase-2-mediated hydrolysis by measuring intrinsic clearance at 1 uM in absence of NADPH; assay type: ADME, Intestine; how it was run: as §2
Liver carboxylesterase 1 [5] = molecular target: T2, Liver carboxylesterase 1; assay: Metabolic stability of the compound assessed as recombinant carboxylesterase-1 (unknown origin)-mediated hydrolysis after 60 mins; assay type: ADME; conditions: 1 h
How it was run: (§4)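 Metabolite identification. Substrate at 10 µM final (DMSO stock diluted in acetonitrile) incubated 1 h at 37 °C, pH 7.4, n = 1, with one of: recombinant CE-1 bactosomes, recombinant CE-2 bactosomes, control E. coli cytosol, or human liver or intestinal microsomes. Quench in acetonitrile, centrifuge, dry supernatant under nitrogen, reconstitute in mobile phase. Metabolite formation read by LC–MS/MS.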

Cocaine esterase [6] = molecular target: T1, Cocaine esterase; assay: Metabolic stability of the compound assessed as recombinant carboxylesterase-2 (unknown origin)-mediated hydrolysis after 60 mins; assay type: ADME; conditions: 1 h; how it was run: as §4
carboxylesterase-2 = molecular target: T3, carboxylesterase-2 (Homo sapiens, UniProt O00748); assay: as §1; assay type: ADME, Intestine; conditions: intestinal microsomes; how it was run: as §2
T3 sequence (O00748 whole entry): T1 sequence (O00748 whole entry)

carboxylesterase-1 = molecular target: T4, carboxylesterase-1 (Homo sapiens, UniProt P23141); assay: as §3; assay type: ADME; conditions: liver microsomes; how it was run: as §2
T4 sequence (P23141 whole entry): T2 sequence (P23141 whole entry)

Compound	t1/2 (Cocaine esterase [1]) [min]	CLint (Liver carboxylesterase 1 [2]) [µL/min/mg]	t1/2 (Liver carboxylesterase 1 [3]) [min]	CL (Cocaine esterase [4]) [µL/min/mg]	Stability (Liver carboxylesterase 1 [5])	Stability (Cocaine esterase [6])	half-life (carboxylesterase-2) [min]	half-life (carboxylesterase-1) [min]
COC(=O)NCCCC(C)C(=O)Oc1ccc(Oc2ccc(CN(Cc3ccccc3)c3cccc(NS(C)(=O)=O)c3C)cc2)cc1 (centres undefined)	0.53	1000	1.3	2600	–	–	–	–
C#CCC(CCCNC(=O)OC)C(=O)Oc1ccc(Oc2ccc(CN(Cc3ccccc3)c3cccc(NS(C)(=O)=O)c3C)cc2)cc1 (centres undefined)	0.84	550	2.5	1700	–	–	–	–
COC(=O)NCCCC(C)(C)C(=O)Oc1ccc(Oc2ccc(CN(Cc3ccccc3)c3cccc(NS(C)(=O)=O)c3C)cc2)cc1	1.4	240	5.7	1000	–	–	–	–
COC(=O)NCCCC(Cc1cn(Cc2ccccc2)nn1)C(=O)Oc1ccc(Oc2ccc(CN(Cc3ccccc3)c3cccc(NS(C)(=O)=O)c3C)cc2)cc1 (centres undefined)	1.9	140	6.7	480	Stable	Unstable	–	–
COC(=O)NCCCC(CC(C)C)C(=O)Oc1ccc(Oc2ccc(CN(Cc3ccccc3)c3cccc(NS(C)(=O)=O)c3C)cc2)cc1 (centres undefined)	–	82	–	220	–	–	6.3	17
COC(=O)NCCCC(Cc1ccccc1)C(=O)Oc1ccc(Oc2ccc(CN(Cc3ccccc3)c3cccc(NS(C)(=O)=O)c3C)cc2)cc1 (centres undefined)	9.9	73	19	140	–	–	–	–
COC(=O)NCCCC(C)(Cc1ccccc1)C(=O)Oc1ccc(Oc2ccc(CN(Cc3ccccc3)c3cccc(NS(C)(=O)=O)c3C)cc2)cc1 (centres undefined)	32	19	73	43	Stable	Unstable	–	–
C#CCC(CCCNC(=O)OC)C(=O)OCCOc1ccc(Oc2ccc(CN(Cc3ccccc3)c3cccc(NS(C)(=O)=O)c3C)cc2)cc1 (centres undefined)	0.73	770	1.8	1900	Stable	Unstable	–	–
COC(=O)NCCCC(Cc1cn(Cc2ccccc2)nn1)C(=O)OCCOc1ccc(Oc2ccc(CN(Cc3ccccc3)c3cccc(NS(C)(=O)=O)c3C)cc2)cc1 (centres undefined)	3.8	170	5.3	240	Stable	Unstable	–	–

From ChEMBL document CHEMBL3112535, “Undesired versus designed enzymatic cleavage of linkers for liver targeting” (Bioorg Med Chem Lett, 2014)
